Test results from ChEMBL document CHEMBL1149048, “Kneglomeratanol, kneglomeratanones A and B, and related bioactive compounds from Knema glomerata” (J Nat Prod, 1994).
Values after ≈ are worked out from the molar mass of the structure shown.

How the values were obtained:
MCF7 = assay: Cytotoxicity against human MCF7 cells after 7 days; type: functional; conditions: MCF7, 168 h, read-out: ED50 (the source's name)
Outline: (§1)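 This was a seven-day in vitro cytotoxicity test run under standard protocols on three solid tumor lines: A-549 (human lung carcinoma), MCF-7 (human breast carcinoma) and HT-29 (human colon adenocarcinoma). Adriamycin was the positive control.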

HT-29 = assay: Cytotoxicity against human HT-29 cells after 7 days; type: functional; conditions: HT-29, 168 h, read-out: ED50 (the source's name); outline: as §1
[1] = tested on: Agrobacterium tumefaciens; assay: Antitumor activity against Agrobacterium tumefaciens-induced crown gall tumors in potato by disk test relative to control; type: functional
Outline: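 Crown gall tumors on potato discs were scored, and the read-out was % inhibition relative to control. The assay was run in-house.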

A549 = assay: Cytotoxicity against human A549 cells after 7 days; type: functional; conditions: A549, 168 h, read-out: ED50 (the source's name); outline: as §1
[2] = Toxicity in brine shrimp larvae; type: organism-based; conditions: artemia, in vivo

Compound	EC50 (MCF7) [µg/mL]	EC50 (HT-29) [µg/mL]	T/C [1] [%]	EC50 (A549) [µg/mL]	LC50 [2] [µg/mL]
Oc1cccc(CCCCCCCCCCCCc2ccccc2)c1	2.09 (≈ 6.17 µM)	2.62 (≈ 7.74 µM)	39	1.85 (≈ 5.46 µM)	1.37 (≈ 4.05 µM)
Oc1cccc(CCCCCCCCCCc2ccccc2)c1	7.76 (≈ 25 µM)	28.6 (≈ 92.1 µM)	54	35 (≈ 113 µM)	0.45 (≈ 1.45 µM)
Oc1cc(O)cc(CCCCCCCCCCc2ccccc2)c1	2.69 (≈ 8.24 µM)	3.24 (≈ 9.92 µM)	62	3.49 (≈ 10.7 µM)	0.47 (≈ 1.44 µM)
O=C(O)c1c(O)cccc1CCCCCCCCCCCCc1ccccc1	3.06 (≈ 8 µM)	2.98 (≈ 7.79 µM)	61	15 (≈ 39.2 µM)	1.24 (≈ 3.24 µM)
CC(=O)c1c(O)cc(O)cc1CCCCCCCCCCc1ccccc1	2.87 (≈ 7.79 µM)	4.47 (≈ 12.1 µM)	30	3.22 (≈ 8.74 µM)	0.18 (≈ 0.488 µM)
Oc1cc(O)cc(CCCCCCCCCCCCc2ccccc2)c1	1.84 (≈ 5.19 µM)	2.87 (≈ 8.1 µM)	45	3.26 (≈ 9.2 µM)	0.33 (≈ 0.931 µM)
COc1ccc(-c2coc3cc(O)cc(O)c3c2=O)cc1 [BIOCHANIN]	5.49 (≈ 19.3 µM)	28.4 (≈ 99.8 µM)	54	19.8 (≈ 69.5 µM)	107 (≈ 376 µM)
CCCCCCCCCCCCCCCc1cc(O)cc(O)c1 [CARDOL]	2.41 (≈ 7.52 µM)	3.25 (≈ 10.1 µM)	41	2.37 (≈ 7.39 µM)	7.65 (≈ 23.9 µM)
COc1cccc2c1C(=O)c1c(O)c3c(c(O)c1C2=O)C[C@@](O)(C(=O)CO)C[C@@H]3O[C@H]1C[C@H](N)[C@H](O)[C@H](C)O1 [DOXORUBICIN]	0.147 (≈ 0.27 µM)	0.00669 (≈ 0.0123 µM)	–	0.00148 (≈ 0.00272 µM)	–
COc1ccc(-c2coc3cc(O)ccc3c2=O)cc1 [FORMONONETIN]	1.96 (≈ 7.31 µM)	6.43 (≈ 24 µM)	79	2.87 (≈ 10.7 µM)	22.7 (≈ 84.6 µM)
Oc1cccc(CCCCCCCCC[C@H](O)c2ccccc2)c1 [KNEGLOMERATANOL]	2.32 (≈ 7.11 µM)	9.33 (≈ 28.6 µM)	29	5.99 (≈ 18.3 µM)	0.21 (≈ 0.643 µM)
CC(=O)c1c(O)cc(O)cc1CCCCCCCCc1ccccc1 [KNEGLOMERATANONE A]	3.44 (≈ 10.1 µM)	18.8 (≈ 55.3 µM)	38	3.89 (≈ 11.4 µM)	0.37 (≈ 1.09 µM)
CCCCCCCCCCCCCc1cc(O)cc(O)c1C(C)=O [KNEGLOMERATANONE B]	1.12 (≈ 3.35 µM)	6.56 (≈ 19.6 µM)	38	2.3 (≈ 6.88 µM)	1.92 (≈ 5.74 µM)
